Source: PubChem
ASAP1 inh = blocks human ASAP1-stimulated Arf1 GTP hydrolysis; Q9ULH1; GDP FP detection; inhibition, % at 16.5 µM; 360,000 tested, 0.19% active; in the data active means inhibition above about 25%
ARFGAP1 inhibitor = rat ARFGAP1 inhibition | inhibition, % at 16.5 µM | Q62848 | 360,000 tested, 0.26% active | Arfgap1-stimulated ARF1 GTP hydrolysis, GDP FP detection | AID 651572;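 active means inhibition above a per-plate limit, mean inhibition of low control wells plus 3 SD, cut at about 25% in these data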
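material = rat Arfgap1 catalytic domain, aa 1-136 | also added = human ARF1(Δ1-17)-GTP substrate | compound dosing = one concentration, 16.5 µM, DMSO 1.26% | times = GTP hydrolysis reaction 2 h at 25 °C | measured by = FP, GDP Alexa 633 tracer displaced from anti-GDP antibody, 620/688 nm | evaluation = percent inhibition of Arfgap1-stimulated GTP hydrolysis | replication = single well per compound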
proCasp7 act = counter-screen: procaspase-7 (human) activation; P55210; recombinant procaspase-7, Ac-DEVD-pNA absorbance 405 nm; D23A/D198A/D206A triple mutant, cannot self-cleave; scale: DMSO 0, 5 µM enzyme 100; activation, % at 8.5 µM; 330,000 tested, 0.093% active; AID 463210;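 active means percent activation above the screen-wide mean plus 3 SD, cut at about 25% in these data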
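System: Procaspase-7 triple mutant (PC-7 D3A); measure: % activation from two-timepoint absorbance difference, scaled to controls; times: 1 h compound preincubation, 2 h substrate cleavage, 25 °C; also added: Ac-DEVD-pNA substrate, 400 µM as added; measured by: Epi-absorbance of released pNA at 405 nm, two timepoints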
LANA-H2A inh = blocks KSHV LANA binding to histone H2A/H2B; 320,000 tested, 0.6% active; inhibition, % (no concentration beside the values); cell-free LANA-H2A/H2B peptide, fluorescence polarization; in the data active means inhibition mostly above about 10%, no sharp cut-off; inactive means mostly below about 6.7%
procasp3 activ = activators of human procaspase-3. AID 463141. recombinant procaspase-3 D3A, Ac-DEVD-pNA absorbance 405 nm. 330,000 tested, 0.11% active. P42574. activation, % at 8.5 µM;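 active means activation above the mean of all tested compounds plus 3 SD, cut at about 21% in these data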
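System: Procaspase-3 D3A mutant. Medium: Zinc-free 300 mM NaCl, 50 mM HEPES, 0.01% Triton X-100. Schedule: 1 h preincubation plus 2 h reaction at 25 °C. Measured by: 405 nm absorbance of p-nitroaniline, reads at 0 and 120 min. Read-out: percent activation relative to control range.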
CR mimetic SO = lowers age-related superoxide in aged yeast cells. AID 2690. 330,000 tested, 0.18% active. S. cerevisiae aged cells, superoxide DHE fluorescence; hits give low values. superoxide response (% of plate mean), % at 10 µM;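 active means superoxide response under a set limit, about three screen SD below normal, cut at about 65% in these data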;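 further: yeast aged for seven days with compound at 30 °C before DHE staining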
ARFGAP1 inh conf = rat ARFGAP1 inhibition, confirmed. shares compounds with ARFGAP1 inhibitor. ARFGAP1-stimulated ARF1 GTP hydrolysis, GDP tracer FP. inhibition, % at 16.5 µM. 890 tested, 30% active. AID 651608;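 active means average inhibition over triplicates above the hit cutoff set in the earlier primary screen, cut at about 25% in these data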
Numbers stand for hits; 0 = inactive; - = not tested or not shown. Most compounds without a hit are left out; they make up all but 1.2% or so of the library.

SMILES	ASAP1 inh	ARFGAP1 inhibitor	proCasp7 act	LANA-H2A inh	procasp3 activ	CR mimetic SO	ARFGAP1 inh conf
N#C/C(=C/c1ccc(N2CCCC2)c([N+](=O)[O-])c1)c1nc2ccccc2[nH]1	0	0	0	0	0	0	-
CC(C)c1[nH]nc2c1C(c1ccc(F)cc1)N(Cc1ccccc1)C2=O (stereo not drawn)	0	0	-	-	-	-	-
O=c1cc2c(nn1Cc1ccccc1)-c1ccccc1CC2	0	0	0	0	0	0	-
Cc1ccc(C2C(C#N)=C(N)Oc3cc4c(cc32)OCO4)cc1 (stereo not drawn)	0	25	0	0	0	0	0
CCOC(=O)Cn1c(=O)cc(C)c2cccc(C)c21	0	30	0	0	0	0	0
COCCCN1C(=O)N(c2ccccc2)C(=O)C1CC(=O)Nc1ccccc1 (stereo not drawn)	0	0	0	0	0	0	-
COc1ccccc1C(=O)c1nc2ccccc2n1C	0	25	0	0	0	0	0
O=C(NCc1ccccc1)[C@@H]1CCCN1C(=O)[C@H]1CCCN1C(=O)c1ccccc1F	0	0	-	-	-	-	-
C=CCNc1nc(NCCOC)c2sc(-c3ccccc3)cc2n1	0	28	-	-	-	-	40
CSc1cccc(NC(=O)OC2CCCCCCCCCCC2)c1	0	0	0	0	0	0	-
CC(C)(C)CC(C)(C)NC(=O)/C=C/C(=O)O	0	25	0	0	0	0	0
CCOc1ccc(C(=O)N[C@H](C(=O)Nc2cccc(S(=O)(=O)N3CCOCC3)c2)C(C)C)cc1	0	0	-	-	-	-	-
Cn1c(=O)c(=O)n(C)c2cc(S(=O)(=O)N3CCCC3C(=O)Nc3ccc(F)cc3)ccc21 (stereo not drawn)	0	0	0	0	0	0	-
C=CCNc1nc(NCc2ccc(N(C)C)cc2)c2sc(-c3ccccc3)cc2n1	0	46	-	-	-	-	0
